From ChEMBL document CHEMBL1806466, “2-Amino-4-methyl-5-phenylethyl substituted-7-N-benzyl-pyrrolo[2,3-d]pyrimidines as novel antitumor antimitotic agents that also reverse tumor resistance” (Bioorg Med Chem, 2011) come the findings set out here.

By IC50 is commonly meant the concentration at which inhibition is half-maximal. Higher therefore signals a need for much substance.

The source made the active and inactive calls. The rule behind the calls is not given here.

Data set [1] concerns MCF7. Put plainly: Resistance factor, ratio of IC50 for drug-resistant […] human NCI/ADR cells expressing Pgp in absence of vinblastin to IC50 for drug-sensitive human MCF7 cells in presence of 50 nM vinblastin. The data set is classed as functional.
A short description of data set [2]: Cytotoxic activity against Pgp-deficient human MCF7/VP cells expressing MRP1 after 48 hrs by sulforhodamine B assay. The data set is classed as functional, cell-based. A digest of the protocol:
(§1)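 Cells plated at ~15% confluency and allowed 24 h to attach, then exposed to varying test concentrations for 48 h. Survival by SRB binding, reported as % decrease in binding versus ethanol solvent controls, mean of three wells. For NCI/ADR, exposure with 0 or 50 nM vinblastine; for MCF-7/VP, with 0 or 1 nM vincristine.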
(In SRB staining, fixed cells bind dye roughly in proportion to their protein.)

Another data set concerns NCI/ADR. Nature of the data set: Reversal of Pgp-mediated multidrug resistance in human NCI/ADR cells assessed as enhancement of cytotoxicity of vinblastine after 48 hrs by sulforhodamine B assay. The data set is classed as cell-based. A digest of the protocol: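 NCI/ADR cells plated at ~15% confluency and allowed 24 h to attach. […] Survival by SRB binding, each value the mean of three wells, with ethanol solvent controls. Pgp Antagonism Score = % survival without vinblastine / % survival with vinblastine.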

The target in data set [3] is Multidrug resistance-associated protein 1 (Homo sapiens, UniProt P33527). Put plainly: Reversal of MRP1-mediated multidrug resistance in human MCF7/VP cells assessed as enhancement of cytotoxicity of vincristine after 48 hrs by sulforhodamine B assay. The format is cell-based. A digest of the protocol:
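MCF-7/VP cells plated at ~15% confluency and allowed 24 h to attach. […] Survival by SRB binding. MRP1 Antagonism Score = % survival without vincristine / % survival with vincristine.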

The species entered for another data set is Bos taurus. Put plainly: Effect on bovine brain microtubule depolymerization assessed as decrease in absorbance at wavelength 340 nm after 15 mins. A digest of the protocol:
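Bovine brain tubulin purified by three assembly/disassembly cycles followed by ion exchange. Tubulin at 2.5 mg/mL […] in 1 M glutamate, pH 6.6, with 4% DMSO, preincubated with compound at 0 °C for 15 min. 0.5 mM GTP then added and samples warmed to 37 °C. A340 monitored about 60 min.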

Data set [4] in a line: Cytotoxic activity against drug-resistant […]-deficient human NCI/ADR cells expressing Pgp after 48 hrs by sulforhodamine B assay. The format is functional, cell-based. Conditions: NCI/ADR-RES. A digest of the protocol: as §1
Data set [5] concerns MCF7. Put plainly: Resistance factor, ratio of IC50 for Pgp-deficient human MCF7/VP cells expressing MRP1 in absence of vincristine to IC50 for drug sensitive human MCF7 cells in presence of 1 nM vincristine.
Data set [6] has as its system MCF7. Nature of the data set: Cytotoxic activity against drug-sensitive Pgp-, MRP1-deficient human MCF7 cells after 48 hrs by sulforhodamine B assay. Conditions: MCF7, 48 h.

Sequence of Multidrug resistance-associated protein 1 (P33527 whole entry): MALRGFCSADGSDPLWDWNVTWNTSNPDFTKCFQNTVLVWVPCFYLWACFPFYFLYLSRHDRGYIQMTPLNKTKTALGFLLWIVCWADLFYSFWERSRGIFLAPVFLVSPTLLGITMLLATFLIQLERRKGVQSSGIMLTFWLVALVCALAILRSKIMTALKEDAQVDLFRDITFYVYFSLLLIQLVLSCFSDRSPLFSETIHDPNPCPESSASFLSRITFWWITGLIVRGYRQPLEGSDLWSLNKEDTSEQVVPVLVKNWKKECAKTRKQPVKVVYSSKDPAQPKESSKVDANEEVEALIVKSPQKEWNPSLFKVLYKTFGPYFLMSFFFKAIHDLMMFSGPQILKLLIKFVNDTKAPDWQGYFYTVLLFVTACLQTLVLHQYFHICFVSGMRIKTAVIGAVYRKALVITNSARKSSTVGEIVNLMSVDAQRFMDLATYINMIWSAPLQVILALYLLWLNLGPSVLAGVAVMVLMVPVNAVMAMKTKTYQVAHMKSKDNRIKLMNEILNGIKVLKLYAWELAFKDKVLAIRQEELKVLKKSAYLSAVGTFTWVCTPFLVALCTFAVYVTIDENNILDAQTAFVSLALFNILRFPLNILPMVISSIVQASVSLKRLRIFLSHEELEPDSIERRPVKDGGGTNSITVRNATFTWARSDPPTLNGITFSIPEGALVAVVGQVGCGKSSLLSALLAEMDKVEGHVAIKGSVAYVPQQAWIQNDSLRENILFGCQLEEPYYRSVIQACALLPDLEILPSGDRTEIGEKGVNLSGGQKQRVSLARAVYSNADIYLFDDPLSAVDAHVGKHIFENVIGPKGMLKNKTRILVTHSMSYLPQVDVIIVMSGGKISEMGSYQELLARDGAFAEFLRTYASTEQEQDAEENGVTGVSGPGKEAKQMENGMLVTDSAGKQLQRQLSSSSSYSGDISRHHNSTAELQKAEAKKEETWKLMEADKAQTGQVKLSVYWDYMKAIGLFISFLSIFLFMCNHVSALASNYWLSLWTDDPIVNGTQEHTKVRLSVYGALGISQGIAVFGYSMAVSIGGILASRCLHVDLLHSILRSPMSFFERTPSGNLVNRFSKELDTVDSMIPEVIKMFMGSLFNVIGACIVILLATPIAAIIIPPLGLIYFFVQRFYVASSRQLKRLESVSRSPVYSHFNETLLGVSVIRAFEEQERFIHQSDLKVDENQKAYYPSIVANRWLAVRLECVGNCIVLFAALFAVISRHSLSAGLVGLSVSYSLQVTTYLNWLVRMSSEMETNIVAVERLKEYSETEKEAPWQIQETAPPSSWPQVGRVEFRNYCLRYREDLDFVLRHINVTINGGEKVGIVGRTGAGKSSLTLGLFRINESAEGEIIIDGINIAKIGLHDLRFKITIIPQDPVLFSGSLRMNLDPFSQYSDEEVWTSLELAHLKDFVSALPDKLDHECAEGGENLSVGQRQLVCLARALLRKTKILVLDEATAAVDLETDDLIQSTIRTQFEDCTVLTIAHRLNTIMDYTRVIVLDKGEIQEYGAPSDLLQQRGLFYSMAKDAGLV

`COc1cc(CCc2cn(Cc3ccccc3)c3nc(N)nc(C)c23)cc(OC)c1OC`: the “Ratio IC50” value with MCF7 [1] and with MCF7 [5] was 0.83 throughout. Further, the 50% inhibitory concentration (IC50) in data set [2] and in data set [4] was 0.25 µM in each case. Further, the result in the data set on NCI/ADR was inactive. In addition, the Activity entry in data set [3] is given as “Not Active”. For the same molecule, the outcome in the data set listed under Bos taurus was Active.

Turning to `CC[C@]1(O)C[C@H]2CN(CCc3c([nH]c4ccccc34)[C@@](C(=O)OC)(c3cc4c(cc3OC)N(C=O)[C@H]3[C@@](O)(C(=O)OC)[C@H](OC(C)=O)[C@]5(CC)C=CCN6CC[C@]43[C@@H]65)C2)C1` [VINCRISTINE], the “Ratio IC50” value in the data set with MCF7 [1] amounted to 167; in the data set with MCF7 [5], 15.5. The IC50 in data set [2] was determined as 0.0093 µM; in data set [4], 100 µM. Besides, the result in the data set filed under Bos taurus was Active.

With `Cc1nc(N)nc2c1c(CCc1ccccc1Cl)cn2Cc1ccccc1`, the entries for the “Ratio IC50” value in the data set with MCF7 [1] and with MCF7 [5] were 0.55 and 0.75, respectively. Also, the IC50 in data set [2] came out at 15 µM; in data set [4] it was 11 µM; in the data set with MCF7 [6] it was 20 µM. Further, the outcome with NCI/ADR and in the data set filed under Bos taurus was inactive. The Activity result in data set [3] is recorded as “Not Active”.

On to `COc1cc(OC)c(OC)cc1CCc1cn(Cc2ccccc2)c2nc(N)nc(C)c12`, for which the “Ratio IC50” value in the data set on MCF7 [1] is recorded as 0.66; in the data set on MCF7 [5], 1. For the same molecule, the 50% inhibitory concentration (IC50) is 15 µM in data set [2], 10 µM in data set [4] and 15 µM in the data set with MCF7 [6]. Also, the outcome in the data set with NCI/ADR and in the data set listed under Bos taurus was inactive. The Activity result in data set [3] is “Not Active”.

As to `COc1ccc(CCc2cn(Cc3ccccc3)c3nc(N)nc(C)c23)c(OC)c1OC`, the results for the “Ratio IC50” value in the data set with MCF7 [1] and in the data set with MCF7 [5] were 0.61 and 1.11, respectively. Also, the concentration for half-maximal inhibition (IC50) amounted to 20 µM in data set [2], 11 µM in data set [4] and 18 µM in the data set on MCF7 [6]. Besides, the result in the data set on NCI/ADR was inactive. For the same molecule, the outcome in data set [3] was Active. Besides, in the data set filed under Bos taurus, the outcome was Active.

Take `COc1cc(CCc2cn(Cc3ccccc3)c3nc(N)nc(C)c23)cc(OC)c1`: the “Ratio IC50” value in the data set with MCF7 [1] stood at 0.48; in the data set on MCF7 [5], 0.68. The IC50 was 17 µM in data set [2], 12 µM in data set [4] and 25 µM with MCF7 [6]. The outcome in the data set on NCI/ADR and in the data set filed under Bos taurus was inactive. Also, the result in data set [3] was Active.

Turning to `COc1cc(CCc2cn(Cc3ccccc3)c3nc(N)nc(C)c23)c(OC)c(OC)c1`, the figures for the “Ratio IC50” value in the data set with MCF7 [1] and in the data set on MCF7 [5] were 0.66 and 1.26, respectively. In addition, the IC50 is 63 µM in data set [2], 33 µM in data set [4] and 50 µM with MCF7 [6]. Further, the result in the data set on NCI/ADR was Active. In addition, the outcome in data set [3] was Active. Further, in the data set listed under Bos taurus, the outcome was inactive.

`CC(=O)O[C@H]1C(=O)[C@@]2(C)[C@H]([C@H](OC(=O)c3ccccc3)[C@]3(O)C[C@H](OC(=O)[C@H](O)[C@@H](NC(=O)c4ccccc4)c4ccccc4)C(C)=C1C3(C)C)[C@]1(OC(C)=O)CO[C@@H]1C[C@@H]2O` [PACLITAXEL]: the “Ratio IC50” value in the data set with MCF7 [1] was 1080; with MCF7 [5] it was 1.1. Also, the IC50 in data set [2] was 0.0028 µM; in data set [4], 2.7 µM. The outcome in the data set listed under Bos taurus was inactive.

On to `COc1ccc(CCc2cn(Cc3ccccc3)c3nc(N)nc(C)c23)c(OC)c1`, for which the “Ratio IC50” value in the data set with MCF7 [1] is 0.35; with MCF7 [5], 0.71. Further, the IC50 in data set [2] worked out at 12 µM; in data set [4] it was 6 µM; in the data set on MCF7 [6] it was 17 µM. The outcome in the data set with NCI/ADR was Active. In data set [3], the Activity result is “Not Active”. In addition, the result in the data set filed under Bos taurus was inactive.

Consider `CC[C@]1(O)C[C@@H]2CN(CCc3c([nH]c4ccccc34)[C@@](C(=O)OC)(c3cc4c(cc3OC)N(C)[C@H]3[C@@](O)(C(=O)OC)[C@H](OC(C)=O)[C@]5(CC)C=CCN6CC[C@]43[C@@H]65)C2)C1` [VINBLASTINE], for which the “Ratio IC50” value in the data set on MCF7 [1] is on record as above 134; with MCF7 [5], 1.1. Besides, the IC50 in data set [2] is 0.003 µM; in data set [4] it was above 375 µM. The result in the data set filed under Bos taurus was Active.

As to `COc1ccc(CCc2cn(Cc3ccccc3)c3nc(N)nc(C)c23)cc1OC`, the “Ratio IC50” value is 0.29 with MCF7 [1] and 0.41 with MCF7 [5]. Further, the IC50 was 7 µM in data set [2], 5 µM in data set [4] and 17 µM in the data set with MCF7 [6]. Moreover, the outcome in the data set with NCI/ADR and in the data set listed under Bos taurus was inactive. In data set [3], the Activity result is on record as “Not Active”.

For the molecule `COc1ccccc1CCc1cn(Cc2ccccc2)c2nc(N)nc(C)c12`, the “Ratio IC50” value in the data set with MCF7 [1] is recorded as 1.17; in the data set with MCF7 [5], 1.13. Moreover, the half-inhibitory concentration (IC50) worked out at 2.6 µM in data set [2] and 2.7 µM in data set [4]. In addition, the result in the data set with NCI/ADR was Active. In addition, in data set [3], the Activity entry is “Not Active”.

With `COc1cccc(OC)c1CCc1cn(Cc2ccccc2)c2nc(N)nc(C)c12`, the “Ratio IC50” value in the data set on MCF7 [1] stood at 0.54; in the data set on MCF7 [5], 0.91. The IC50 in data set [2] is 20 µM; in data set [4], 12 µM; in the data set with MCF7 [6], 22 µM. Further, the outcome in the data set with NCI/ADR and in the data set listed under Bos taurus was Active. Also, in data set [3], the Activity result is “Not Active”.
